≈ marks a conversion by molar mass, not a printed value.
How the values were obtained:
[1] = tested on: MTCC-739 (Escherichia coli); assay: Agar-disc diffusion, E. coli; format: cell-based; conditions: MTCC739, read-out: Diameter of Growth Inhibition Zone, E. coli
[2] = tested on: MTCC-2453 (Pseudomonas aeruginosa); assay: Agar-disc diffusion, P. aeruginosa; format: cell-based; conditions: MTCC2453, read-out: Diameter of Growth Inhibition Zone, P. aeruginosa
[3] = tested on: recultured (Enterobacter aerogenes); assay: Agar-disc diffusion, E. aerogenes; format: cell-based; conditions: Klebsiella aerogenes, read-out: Diameter of Growth Inhibition Zone, E. aerogenes
[4] = tested on: MTCC-96 (Staphylococcus aureus); assay: Agar-disc diffusion, S. aureus; format: cell-based; conditions: MTCC96, read-out: Diameter of Growth Inhibition Zone, S. aureus
[5] = tested on: MTCC-1306 (Bacillus cereus); assay: Agar-disc diffusion, B. cereus; format: cell-based; conditions: MTCC1306, read-out: Diameter of Growth Inhibition Zone, B. cereus
E. coli = assay: Minimal inhibitory concentration, E. coli; format: cell-based; conditions: Escherichia coli, read-out: Minimal Inhibitory Concentration (MIC), E. coli
P. aeruginosa = assay: Minimal inhibitory concentration, P. aeruginosa; format: cell-based; conditions: Pseudomonas aeruginosa, read-out: Minimal Inhibitory Concentration (MIC), P. aeruginosa
Summary of the method: (§1)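 Agar disc diffusion against bacterial strains, following a previously reported method. Strains were P. aeruginosa MTCC-2453 and S. aureus MTCC-96. Test compounds were anthraquinone-linked coumarins. MIC was reported in µg/mL.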

S. aureus = assay: Minimal inhibitory concentration, S. aureus; format: cell-based; conditions: Staphylococcus aureus, read-out: Minimal Inhibitory Concentration (MIC), S. aureus
Summary of the method: as §1

B. cereus = assay: Minimal inhibitory concentration, B. cereus; format: cell-based; conditions: Bacillus cereus, read-out: Minimal Inhibitory Concentration (MIC), B. cereus
[6] = tested on: Tyrosinase from mushrooms; assay: Mushroom tyrosinase inhibition, L-dopa as substrate; format: biochemical; conditions: mean ± SD of three experiments

MIC (E. coli) [µg/mL]	MIC (P. aeruginosa) [µg/mL]	MIC (S. aureus) [µg/mL]	MIC (B. cereus) [µg/mL]	Tyrosinase inhibitory activity (%) at 25 μg/mL ([6]; 25 μg/mL) [%]	Tyrosinase inhibitory activity (%) at 50 μg/mL ([6]; 50 μg/mL) [%]	Tyrosinase inhibitory activity (%) at 100 μg/mL ([6]; 100 μg/mL) [%]	Compound	zone of inhibition at 100 µg/disc [1] [mm]	zone of inhibition at 100 µg/disc [2] [mm]	zone of inhibition at 100 µg/disc [3] [mm]	zone of inhibition at 100 µg/disc [4] [mm]	zone of inhibition at 100 µg/disc [5] [mm]
0.5 (≈ 1.51 µM)	1 (≈ 3.02 µM)	1 (≈ 3.02 µM)	2 (≈ 6.04 µM)				O=C(O)c1cn(C2CC2)c2cc(N3CCNCC3)c(F)cc2c1=O [Ciprofloxacin, ciprofloxacin]	27	26	30	25	22
				55.67 ± 0.12	68.62 ± 0.32	85.54 ± 0.23	O=c1cc(CO)occ1O [Kojic acid, kojic acid]					

From PMC10864903 (Heliyon, 2024)
